Experimental data published in ChEMBL document CHEMBL1153726, “Synthesis and anticancer activity of sclerophytin-inspired hydroisobenzofurans” (Bioorg Med Chem Lett, 2009).

Experiments:
Format in all cases: functional
OVCAR-8 [1] = assay: Growth inhibition of human OVCAR8 cells at 1 nM after 96 hrs by MTT assay; parameters: scale not given: the % may be the effect or the level left
MDA-MB-435 = assay: Growth inhibition of human MDA-MB-435 cells at 1 nM after 96 hrs by MTT assay; parameters: scale not given: the % may be the effect or the level left
HL-60(TB) = assay: Growth inhibition of human HL-60(TB) cells at 1 nM after 96 hrs by MTT assay; parameters: scale not given: the % may be the effect or the level left
OVCAR-8 [2] = assay: Growth inhibition of human OVCAR8 cells at 10 nM after 96 hrs by MTT assay; parameters: scale not given: the % may be the effect or the level left
SK-MEL-28 [3] = assay: Growth inhibition of human SK-MEL-28 cells at 1 uM after 96 hrs by MTT assay; parameters: scale not given: the % may be the effect or the level left
NCI-H23 [4] = assay: Growth inhibition of human NCI-H23 cells at 10 nM after 96 hrs by MTT assay; parameters: scale not given: the % may be the effect or the level left
BT-549 [5] = assay: Growth inhibition of human BT549 cells at 1 uM after 96 hrs by MTT assay; parameters: scale not given: the % may be the effect or the level left
UACC-62 = assay: Growth inhibition of human UACC62 cells at 1 nM after 96 hrs by MTT assay; parameters: scale not given: the % may be the effect or the level left
HOP-92 [6] = assay: Growth inhibition of human HOP92 cells after 96 hrs by MTT assay; conditions: HOP-92, 96 h
Method in brief: (§1)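 Run in the NCI 60 human tumour cell line panel as a five-dose assay. GI50 and LC50 were reported for each cell line.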

BT-549 [7] = assay: Growth inhibition of human BT549 cells at 100 nM after 96 hrs by MTT assay; parameters: scale not given: the % may be the effect or the level left
IGROV-1 = assay: Growth inhibition of human IGROV1 cells at 10 uM after 96 hrs by MTT assay; parameters: scale not given: the % may be the effect or the level left
HCT-116 = assay: Growth inhibition of human HCT116 cells at 1 uM after 96 hrs by MTT assay; parameters: scale not given: the % may be the effect or the level left
NCI-H23 [8] = assay: Growth inhibition of human NCI-H23 cells at 10 uM after 96 hrs by MTT assay; parameters: scale not given: the % may be the effect or the level left
A498 = assay: Growth inhibition of human A498 cells at 10 nM after 96 hrs by MTT assay; parameters: scale not given: the % may be the effect or the level left
BT-549 [9] = assay: Growth inhibition of human BT549 cells after 96 hrs by MTT assay; conditions: BT-549, 96 h
Malme-3M = assay: Growth inhibition of human MALME-3M cells after 96 hrs by MTT assay; method in brief: as §1
M14 = assay: Growth inhibition of human M14 cells at 100 nM after 96 hrs by MTT assay; parameters: scale not given: the % may be the effect or the level left
OVCAR-3 = assay: Growth inhibition of human OVCAR-3 cells at 1 nM after 96 hrs by MTT assay; parameters: scale not given: the % may be the effect or the level left
NCI-H226 = assay: Growth inhibition of human NCI-H226 cells at 100 nM after 96 hrs by MTT assay; parameters: scale not given: the % may be the effect or the level left
786-0 = assay: Growth inhibition of human 786-0 cells at 10 nM after 96 hrs by MTT assay; parameters: scale not given: the % may be the effect or the level left
SF-268 = assay: Growth inhibition of human SF268 cells at 10 uM after 96 hrs by MTT assay; parameters: scale not given: the % may be the effect or the level left
MDA-MB-468 = assay: Growth inhibition of human MDA-MB-468 cells at 10 uM after 96 hrs by MTT assay; parameters: scale not given: the % may be the effect or the level left
HCC 2998 = assay: Growth inhibition of human HCC2998 cells after 96 hrs by MTT assay; conditions: HCC 2998, 96 h; method in brief: as §1
NCI-H322M = assay: Growth inhibition of human NCI-H322M cells at 10 uM after 96 hrs by MTT assay; parameters: scale not given: the % may be the effect or the level left
SK-MEL-28 [10] = assay: Growth inhibition of human SK-MEL-28 cells at 10 uM after 96 hrs by MTT assay; parameters: scale not given: the % may be the effect or the level left
MOLT-4 = assay: Growth inhibition of human MOLT4 cells at 100 nM after 96 hrs by MTT assay; parameters: scale not given: the % may be the effect or the level left
HOP-92 [11] = assay: Growth inhibition of human HOP92 cells at 1 uM after 96 hrs by MTT assay; parameters: scale not given: the % may be the effect or the level left
[12] = read-out: LC50 (the source's name)
[13] = read-out: Log10GI50 (converted)
[14] = read-out: Log10LC50 (converted)

Question: How did the Activity (OVCAR-8 [1]) turn out when C=C(C)[C@H]1CC=C(C)C2=CO[C@@H](c3ccccc3F)[C@@H]21 was run?
Answer: 99%

Question: What about the Activity (MDA-MB-435) of the same molecule?
Answer: 92%

Question: What about the Activity (HL-60(TB)) of the same molecule?
Answer: 104%

Question: What about the Activity (OVCAR-8 [2]) of the same molecule?
Answer: 97%

Question: And the Activity (SK-MEL-28 [3])?
Answer: 53%

Question: What about the Activity (NCI-H23 [4]) of the same molecule?
Answer: 92%

Question: What about the Activity (BT-549 [5]) of the same molecule?
Answer: -6%

Question: And the Activity (UACC-62)?
Answer: 88%

Question: What about the GI50 (HOP-92 [6]; read-out: GI50) of the same molecule?
Answer: 0.552 µM

Question: And the CC50 (HOP-92 [6]; [12])?
Answer: 26.8 µM

Question: What about the GI50 (HOP-92 [6]; [13]) of the same molecule?
Answer: 0.55 µM

Question: And the CC50 (HOP-92 [6]; [14])?
Answer: 26.9 µM

Question: What about the TGI (HOP-92 [6]; read-out: Log10TGI (converted)) of the same molecule?
Answer: 5.75 µM

Question: And the TGI (HOP-92 [6]; read-out: TGI)?
Answer: 5.76 µM

Question: And the Activity (BT-549 [7])?
Answer: 67%

Question: What about the Activity (IGROV-1) of the same molecule?
Answer: 65.74%

Question: And the Activity (HCT-116)?
Answer: 15%

Question: And the Activity (NCI-H23 [8])?
Answer: 95.4%

Question: And the Activity (A498)?
Answer: 91%

Question: What about the GI50 (BT-549 [9]; read-out: GI50) of the same molecule?
Answer: 1.72 µM

Question: What about the CC50 (BT-549 [9]; [12]) of the same molecule?
Answer: 34 µM

Question: And the GI50 (BT-549 [9]; [13])?
Answer: 1.7 µM

Question: And the CC50 (BT-549 [9]; [14])?
Answer: 33.9 µM

Question: And the TGI (BT-549 [9]; read-out: Log10TGI (converted))?
Answer: 8.32 µM

Question: What about the TGI (BT-549 [9]; read-out: TGI) of the same molecule?
Answer: 8.37 µM

Question: What about the GI50 (Malme-3M; read-out: GI50) of the same molecule?
Answer: 2.78 µM

Question: What about the CC50 (Malme-3M; [12]) of the same molecule?
Answer: 43.8 µM

Question: What about the GI50 (Malme-3M; [13]) of the same molecule?
Answer: 2.75 µM

Question: And the CC50 (Malme-3M; [14])?
Answer: 43.7 µM

Question: What about the TGI (Malme-3M; read-out: Log10TGI (converted)) of the same molecule?
Answer: 15.1 µM

Question: What about the TGI (Malme-3M; read-out: TGI) of the same molecule?
Answer: 15.1 µM

Question: And the Activity (M14)?
Answer: 80%

Question: What about the Activity (OVCAR-3) of the same molecule?
Answer: 88%

Question: What about the Activity (NCI-H226) of the same molecule?
Answer: 75%

Question: What about the Activity (786-0) of the same molecule?
Answer: 92%

Question: And the Activity (SF-268)?
Answer: 105.37%

Question: And the Activity (MDA-MB-468)?
Answer: 102.71%

Question: And the GI50 (HCC 2998; read-out: GI50)?
Answer: 6.4 µM

Question: What about the CC50 (HCC 2998; [12]) of the same molecule?
Answer: 45.3 µM

Question: What about the GI50 (HCC 2998; [13]) of the same molecule?
Answer: 6.46 µM

Question: What about the CC50 (HCC 2998; [14]) of the same molecule?
Answer: 45.7 µM

Question: What about the TGI (HCC 2998; read-out: Log10TGI (converted)) of the same molecule?
Answer: 19.5 µM

Question: What about the TGI (HCC 2998; read-out: TGI) of the same molecule?
Answer: 19.3 µM

Question: What about the Activity (NCI-H322M) of the same molecule?
Answer: 120.7%

Question: What about the Activity (SK-MEL-28 [10]) of the same molecule?
Answer: 110.2%

Question: And the Activity (MOLT-4)?
Answer: 81%

Question: What about the Activity (HOP-92 [11]) of the same molecule?
Answer: -14%
